Results published in ChEMBL document CHEMBL3046965, “Synthesis and quantitative structure-antifungal activity relationships of clovane derivatives against Botrytis cinerea” (2009).

Experiments:
Assay type in all cases: functional
Details in all cases: UCA 992, 144 h
[1] = test system: Botrytis cinerea; test: Antifungal activity against Botryotinia fuckeliana UCA 992 assessed as inhibition of radial growth at 200 ug/mL after 6 days relative to control
Procedure, shortened: (§1)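 Radial growth assay on glucose-malt-peptone-agar (61 g/L, pH 6.5-7.0). Compounds dissolved in EtOH, giving 50-200 mg L-1 final in the medium, with equal EtOH in control and treated plates. A 5 mm mycelial disk from an actively growing culture was placed at the plate centre and radial growth followed for 6 days. % inhibition = 100 - [(treated growth/control growth) × 100]. At least three independent experiments, each in triplicate, ± SD.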

[2] = test system: Botrytis cinerea; test: Antifungal activity against Botryotinia fuckeliana UCA 992 assessed as inhibition of radial growth at 100 ug/mL after 6 days relative to control; procedure, shortened: as §1
[3] = test system: Botrytis cinerea; test: Antifungal activity against Botryotinia fuckeliana UCA 992 assessed as inhibition of radial growth at 50 ug/mL after 6 days relative to control; procedure, shortened: as §1

CC1(C)C[C@H](O)[C@]23CC[C@H](O)[C@@](C)(CC[C@@H]12)C3
inhibition at 200 µg/mL [1]: 30% | inhibition at 100 µg/mL [2]: 24% | inhibition at 50 µg/mL [3]: 21%

CO[C@H]1CC(C)(C)[C@@H]2CC[C@@]3(C)C[C@]12CCC3=O
inhibition at 200 µg/mL [1]: 76% | inhibition at 100 µg/mL [2]: 42% | inhibition at 50 µg/mL [3]: 17%

CC1(C)CC(=O)[C@]23CCC(=O)[C@@](C)(CC[C@@H]12)C3
inhibition at 200 µg/mL [1]: 36% | inhibition at 100 µg/mL [2]: 25% | inhibition at 50 µg/mL [3]: 21%

CO[C@H]1CC(C)(C)[C@@H]2CC[C@@]3(CO)C[C@]12CC[C@H]3O
inhibition at 200 µg/mL [1]: 24% | inhibition at 100 µg/mL [2]: 9% | inhibition at 50 µg/mL [3]: 2%

CO[C@H]1CC(C)(C)[C@@H]2CC[C@@]3(C)C[C@]12CC[C@@H]3O
inhibition at 200 µg/mL [1]: 65% | inhibition at 100 µg/mL [2]: 43% | inhibition at 50 µg/mL [3]: 29%

C=CCO[C@H]1CC(C)(C)[C@@H]2CC[C@@]3(C)C[C@]12CC[C@H]3O
inhibition at 200 µg/mL [1]: 82% | inhibition at 100 µg/mL [2]: 72% | inhibition at 50 µg/mL [3]: 63%

CC1(C)C[C@H](OCCN)[C@]23CC[C@@H](O)[C@@](C)(CC[C@@H]12)C3
inhibition at 200 µg/mL [1]: 97% | inhibition at 100 µg/mL [2]: 82% | inhibition at 50 µg/mL [3]: 50%

CC1(C)C[C@H](OCCCl)[C@]23CC[C@@H](O)[C@@](C)(CC[C@@H]12)C3
inhibition at 200 µg/mL [1]: 66% | inhibition at 100 µg/mL [2]: 64% | inhibition at 50 µg/mL [3]: 56%

CC1(C)C[C@H](OCCBr)[C@]23CC[C@@H](O)[C@@](C)(CC[C@@H]12)C3
inhibition at 200 µg/mL [1]: 77% | inhibition at 100 µg/mL [2]: 73% | inhibition at 50 µg/mL [3]: 68%

CC1(C)C[C@H](OCCI)[C@]23CC[C@@H](O)[C@@](C)(CC[C@@H]12)C3
inhibition at 200 µg/mL [1]: 70% | inhibition at 100 µg/mL [2]: 67% | inhibition at 50 µg/mL [3]: 65%

CC1(C)C[C@H](OCCS)[C@]23CC[C@@H](O)[C@@](C)(CC[C@@H]12)C3
inhibition at 200 µg/mL [1]: 28% | inhibition at 100 µg/mL [2]: 27% | inhibition at 50 µg/mL [3]: 27%

CC1(C)C[C@H](OCC[N+](=O)[O-])[C@]23CC[C@@H](O)[C@@](C)(CC[C@@H]12)C3
inhibition at 200 µg/mL [1]: 90% | inhibition at 100 µg/mL [2]: 86% | inhibition at 50 µg/mL [3]: 80%

CC1(C)C[C@H](OCCO)[C@]23CC[C@@H](O)[C@@](C)(CC[C@@H]12)C3
inhibition at 200 µg/mL [1]: 60% | inhibition at 100 µg/mL [2]: 54% | inhibition at 50 µg/mL [3]: 48%

CC1(C)C[C@H](OCCn2ccnc2)[C@]23CC[C@@H](O)[C@@](C)(CC[C@@H]12)C3
inhibition at 200 µg/mL [1]: 98% | inhibition at 100 µg/mL [2]: 84% | inhibition at 50 µg/mL [3]: 67%

CC1(C)C[C@H](OCCOc2ccc([N+](=O)[O-])cc2)[C@]23CC[C@@H](O)[C@@](C)(CC[C@@H]12)C3
inhibition at 200 µg/mL [1]: 81% | inhibition at 100 µg/mL [2]: 79% | inhibition at 50 µg/mL [3]: 76%

CC1(C)C[C@H](OCCSC(=N)N)[C@]23CC[C@@H](O)[C@@](C)(CC[C@@H]12)C3
inhibition at 200 µg/mL [1]: 97% | inhibition at 100 µg/mL [2]: 83% | inhibition at 50 µg/mL [3]: 70%

CC1(C)C[C@H](OCCSc2ccccc2)[C@]23CC[C@@H](O)[C@@](C)(CC[C@@H]12)C3
inhibition at 200 µg/mL [1]: 24% | inhibition at 100 µg/mL [2]: 12% | inhibition at 50 µg/mL [3]: 6%

CC1(C)C[C@H](OCCn2cncn2)[C@]23CC[C@@H](O)[C@@](C)(CC[C@@H]12)C3
inhibition at 200 µg/mL [1]: 86% | inhibition at 100 µg/mL [2]: 57% | inhibition at 50 µg/mL [3]: 34%

CC(C)(C)O[C@H]1CC(C)(C)[C@@H]2CC[C@@]3(C)C[C@]12CC[C@H]3O
inhibition at 200 µg/mL [1]: 78% | inhibition at 100 µg/mL [2]: 66% | inhibition at 50 µg/mL [3]: 59%

CC1(C)C[C@H](SCCS)[C@]23CC[C@@H](O)[C@@](C)(CC[C@@H]12)C3
inhibition at 200 µg/mL [1]: 38% | inhibition at 100 µg/mL [2]: 34% | inhibition at 50 µg/mL [3]: 32%

CC1(C)C[C@H](OCCN2C(=O)c3ccccc3C2=O)[C@]23CC[C@@H](O)[C@@](C)(CC[C@@H]12)C3
inhibition at 200 µg/mL [1]: 60% | inhibition at 100 µg/mL [2]: 55% | inhibition at 50 µg/mL [3]: 50%

CO[C@H]1CC(C)(C)[C@@H]2CC[C@@]3(C)C[C@]12CC[C@H]3O [2BETA-METHOXYCLOVAN-9ALPHA-OL]
inhibition at 200 µg/mL [1]: 83% | inhibition at 100 µg/mL [2]: 60% | inhibition at 50 µg/mL [3]: 49%

CC1(C)C[C@H](O)[C@]23CC[C@@H](O)[C@@](C)(CC[C@@H]12)C3 [CLOVANEDIOL]
inhibition at 200 µg/mL [1]: 63% | inhibition at 100 µg/mL [2]: 50% | inhibition at 50 µg/mL [3]: 36%
